Data published in ChEMBL document CHEMBL4334444, “Studies of Jatrogossone A as a Reactive Oxygen Species Inducer in Cancer Cellular Models” (J Nat Prod, 2019).
The source made the active and inactive calls. The calls are words filed in the database; no cut-off is given here.

Tested on: MDA-MB-231
Test: Induction of ROS colocalization in mitochondria of human MDA-MB-231 cells at 30 uM incubated for 1 hr in presence of NAC by CellROX green reagent/mitotracker deep red staining based confocal microscopic method
Assay type: functional, cell-based
Method in brief: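 MDA-MB-231 plated at 4 × 10^4/well in phenol-red-free medium, 12 h at 37 °C; for rescue, NAC 100 μM pretreatment 0.5 h. Compound 30 μM or DMSO for 1 h, then CellROX green 5 μM final, MitoTracker Deep Red 250 nM, Hoechst 33342 500 nM (0.5 h before imaging). Washed twice, live spinning-disk confocal at 63×; two independent experiments.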

For `CC(=O)O[C@H]1/C2=C/[C@@H](C)C(=O)C[C@H]3[C@@H](/C=C(\C)C(=O)[C@H]2C[C@H]1C)C3(C)C`, which Activity is on record?
Its Activity is “inactive”.
